Tb MetRS inh: T. brucei MetRS inhibitors, primary screen, biochemical, luminescence; AID 624268, 2012; actives 0.4% (n = 360,000); inhibition, % at 11.9 µM; purified T. brucei MetRS, ATP depletion, Kinase-Glo luminescence; methionyl-tRNA synthetase (Trypanosoma brucei brucei);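 active = inhibition above a per-plate cutoff of the control wells' mean inhibition plus 3 SD, cut at about 5.5% in these data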;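 note: 0% = DMSO wells median and 100% = median of wells with control inhibitor compound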
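System: purified T. brucei MetRS enzyme / Detection: Kinase-Glo luciferase luminescence reporting remaining unconsumed ATP / Medium: HEPES buffer with MgCl2, KCl, DTT, spermine, BSA, pyrophosphatase / Replication: singlicate, one well per compound / Evaluation: percent inhibition relative to median high and low control wells / Schedule: 2 h aminoacylation at 25 °C after 15 min preincubation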
Efflux pump mplx: inhibitors of Candida efflux pumps in yeast, primary screen, S. cerevisiae, Nile Red, multiplex | actives 0.44% (n = 330,000) | AID 485275, 2010 | inhibition, % at 10 µM | S. cerevisiae Candida pump triplex;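 active = plate passing quality check with inhibition over a set limit, or well fluorescence over plate mean plus 4 SD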;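 note: Nile Red retained in pooled yeast measured as flow cytometry median fluorescence; 0% = buffer negative control and 100% = Enniatin B positive control; higher means more Nile Red kept so more efflux inhibition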
H9c2 TAG inh: inhibitors of triacylglycerol accumulation, primary screen, cell-based, uHTS, fluorescence, H9c2. H9c2 cells, Nile Red lipid (TAG) fluorescence; cells loaded with 200 µM oleic acid. inhibition, % at 12.5 µM. actives 0.66% (n = 230,000). AID 651582, 2012;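 active = pattern-corrected inhibition of lipid staining of at least 50% with the nuclear-stain viability signal not falling by more than 50%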;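 note: 0% = DMSO wells and 100% = triacsin C control wells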
SMARCA2 activ: SMARCA2 (BRM) function activators, primary screen, cell-based, luminescence, high throughput; MG213 cells, MMTV-luciferase reporter, dexamethasone, overnight; actives 1% (n = 370,000); activation, % at 9.1 µM; AID 652017, 2013; in the data active = activation above about 7.8%;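 note: 0% = vehicle wells and 100% = reference activator wells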
AHR activator: AHR activators, primary screen, cell-based, luminescence, luciferase reporter, human | actives 2.5% (n = 320,000) | activation, % at 5 µM | Aryl hydrocarbon receptor (Homo sapiens), P35869 | AHR-responsive luciferase reporter cells; in the data active = activation above about 47%;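 note: 0% = vehicle wells and 100% = reference agonist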
Target sequence (P35869 whole entry, looked up): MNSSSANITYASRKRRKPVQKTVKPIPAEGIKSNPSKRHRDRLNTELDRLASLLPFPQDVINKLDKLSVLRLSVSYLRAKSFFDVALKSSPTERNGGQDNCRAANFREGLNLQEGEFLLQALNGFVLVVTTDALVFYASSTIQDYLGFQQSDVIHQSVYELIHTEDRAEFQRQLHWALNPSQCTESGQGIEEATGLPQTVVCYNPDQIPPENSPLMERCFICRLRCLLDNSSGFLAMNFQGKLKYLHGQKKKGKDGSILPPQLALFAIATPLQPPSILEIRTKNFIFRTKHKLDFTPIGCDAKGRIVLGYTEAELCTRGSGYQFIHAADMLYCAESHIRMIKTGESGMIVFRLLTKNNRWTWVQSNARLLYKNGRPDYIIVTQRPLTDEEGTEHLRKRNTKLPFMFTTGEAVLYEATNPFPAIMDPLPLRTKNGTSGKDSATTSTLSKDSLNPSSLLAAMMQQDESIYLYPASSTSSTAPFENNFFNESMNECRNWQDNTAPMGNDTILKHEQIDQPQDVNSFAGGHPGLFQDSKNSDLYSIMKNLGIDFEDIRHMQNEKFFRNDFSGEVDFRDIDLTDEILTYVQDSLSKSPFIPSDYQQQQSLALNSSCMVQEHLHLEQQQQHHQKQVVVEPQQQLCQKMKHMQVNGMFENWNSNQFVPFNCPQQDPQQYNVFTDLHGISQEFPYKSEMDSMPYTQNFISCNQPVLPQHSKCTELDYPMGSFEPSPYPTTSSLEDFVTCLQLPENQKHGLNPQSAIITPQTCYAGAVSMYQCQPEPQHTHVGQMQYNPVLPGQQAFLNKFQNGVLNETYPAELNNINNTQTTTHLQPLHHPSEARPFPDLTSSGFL
Cmpd fluor yeast: compound fluorescence in yeast efflux pump counter-screen. shares compounds with Efflux pump mplx. S. cerevisiae AD/pABC3, flow cytometry. fluorescence ratio to DMSO, % at 10 µM. actives 4% (n = 1,700). AID 588517;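 active = fluorescence ratio to DMSO above its plate's cutoff, the plate mean ratio plus 5 SD, cut at about 210% in these data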;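 note: unstained yeast with no Nile Red so the signal is compound autofluorescence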
Mdr1 pump inh: inhibitors of Candida albicans Mdr1 efflux, confirmation, flow cytometry, singleplex, Cherry Pick1 set; shares compounds with Efflux pump mplx; S. cerevisiae AD/CaMDR1, Nile Red efflux; inhibition, % at 10 µM; actives 1% (n = 1,700); in the data active = inhibition above about 26%;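 note: 0% = DMSO vehicle and 100% = reference inhibitor; higher means more Nile Red retained so more efflux inhibition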
CaCdr2 efflux inh: inhibitors of Candida albicans Cdr2 efflux pump, confirmation, S. cerevisiae AD/CaCDR2, flow cytometry, cherry pick 1, singleplex; shares compounds with Efflux pump mplx; Nile Red retention; Nile Red retention ratio vs DMSO, % at 10 µM; actives 4% (n = 1,700); AID 588520, 2011; in the data active = Nile Red retention ratio vs DMSO above about 190%;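 note: higher ratio means more blocking of Cdr2 efflux of the dye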
CaCdr1 efflux inh: inhibitors of Candida albicans Cdr1 efflux pump, confirmation, S. cerevisiae AD/CaCDR1, flow cytometry, cherry pick 1, singleplex; shares compounds with Efflux pump mplx; actives 1% (n = 1,700); Nile Red efflux; inhibition, % at 10 µM;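 active = inhibition above the screen-wide mean plus twice its standard deviation, cut at about 32% in these data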
Numbers without * were called inactive; . = no result shown; + = active, no number. Sampled rows, rich in hits. Any-hit rate of the full collection: about 4.1%.

SMILES | Tb MetRS inh | Efflux pump mplx | H9c2 TAG inh | SMARCA2 activ | AHR activator | Cmpd fluor yeast | Mdr1 pump inh | CaCdr2 efflux inh | CaCdr1 efflux inh
CCCCOC(=O)c1ccc(NC(=O)c2cnc3n(c2=O)CCS3)cc1 | -1 | 0 | -53 | -4 | 0 | . | . | . | .
CC(=O)c1c(C)[nH]c(-c2ccccc2)c1C | -1 | 8.0* | . | -1 | 2 | 98 | 0 | 105 | 0
O=C(c1cccc(F)c1)N1CCN(C(=O)c2cc3ncc(Br)cn3n2)CC1 | 0 | 14* | . | -3 | 0 | 103 | 0 | 99 | 0
N#C/C(=C/c1ccc(-c2ccc(S(N)(=O)=O)cc2)o1)C(=O)Nc1ccccc1 | 1 | 9.7* | . | -1 | 21 | 98 | 0 | 91 | 0
CCCCN=C(NNc1ccc(Br)cc1)C(=O)OCC | 0 | 17* | . | 0 | 19 | 100 | 0 | 104 | 0
Cc1ccc(S(=O)(=O)NN2C(=O)/C(=C/c3cccs3)SC2=S)cc1 | 0 | 0 | -8 | 2 | 21 | 98 | 0 | 87 | 0
Cc1ccc(NC(=S)NC(=O)c2ccccc2)cc1NC(=S)NC(=O)c1ccccc1 | 0 | 0.7* | . | 3 | . | 105 | 0 | 97 | 0
Clc1ccccc1CSc1nncn1NC/C=C/c1ccccc1 | 0 | 7.6* | . | -3 | 10 | 103 | 0 | 112 | 0
C=CCN1C(=O)c2n[nH]c(C(C)C)c2C1c1ccc(C)cc1 (stereo unspecified) | . | . | . | -3 | . | . | . | . | .
CN(C)c1ccc(/C=C/C=C2/SC(=S)N(c3ccccc3)C2=O)cc1 | -2 | 2.4* | . | -3 | 1 | + | 1 | 547* | 1
Cc1ccccc1-c1cn(-c2ccccc2)c(=S)[nH]1 | 0 | 1 | . | 0 | 20 | . | . | . | .
COC(=O)C1=C(C)N(Cc2ccccc2C(F)(F)F)C(=NCc2ccc(OC)cc2)NC1c1cccc(F)c1 (stereo unspecified) | . | . | . | -2 | . | . | . | . | .
C[C@@H]1CN([C@@H](C)CO)C(=O)CCCn2cc(nn2)CO[C@H]1CN(C)C(=O)c1ccncc1 | . | . | . | -3 | . | . | . | . | .
COc1cc2c(cc1OC)CN(C(=S)Nc1cccc(Cl)c1C)CC2 | 0 | 0.7* | 18 | -4 | 2 | 100 | 0 | 96 | 0
CC(=O)c1ccc(-c2cccc3nccn23)cc1 | 0 | . | 8 | -2 | . | . | . | . | .
CCOC(=O)[C@]12CCCC=C1N(CCCOC)C(=O)[C@@H]2CC(=O)NCc1ccc(C)o1 | . | . | . | -3 | . | . | . | . | .
COc1ccc(OC)c(NC(=O)NC2CCCCCCC2)c1 | 0 | 0 | . | 2 | . | . | . | . | .
CCOc1ccccc1Nc1cc(C)nc2ccccc12 | 0 | . | 0 | -2 | . | . | . | . | .
CCC1Nc2ncnc(N3CCN(c4ccccc4)CC3)c2N(Cc2ccccc2)C1=O (stereo unspecified) | 0 | 0 | -2 | -2 | 0 | 107 | 0 | 120 | 0
CCCCc1c(-c2ccccc2OC)ncn1C(C)c1ccccc1 (stereo unspecified) | . | . | . | -3 | . | . | . | . | .
COc1ccc(CN2C(=O)C(C)Nc3ncnc(N4CCN(c5ccccc5)CC4)c32)cc1 (stereo unspecified) | 0 | 0 | 0 | -1 | 2 | 94 | 0 | 116 | 0
CCOc1ccc2nc(NCCNC(=O)C3CC3)c(C)cc2c1 | 0 | 0 | -9 | -3 | 38 | . | . | . | .
Cc1cc(C)c(NC(=O)Cn2c(=O)n(Cc3ccco3)c(=O)c3ccccc32)c(C)c1 | -1 | 1.1* | 14 | 0 | 4 | 100 | 0 | 97 | 0
Cc1nc(-c2ccc3c(c2)OCCO3)cs1 | 0 | 0 | 1 | 2 | -2 | . | . | . | .
COc1cccc(Nc2nc(C(N)Cc3ccc(F)cc3)cs2)n1 (stereo unspecified) | 0 | . | 20 | -6 | . | . | . | . | .
SMILES | Tb MetRS inh | Efflux pump mplx | H9c2 TAG inh | SMARCA2 activ | AHR activator | Cmpd fluor yeast | Mdr1 pump inh | CaCdr2 efflux inh | CaCdr1 efflux inh
CCOC(=O)C1(Cc2ccccc2)CCN(Cc2ccccc2[N+](=O)[O-])CC1 | . | . | . | -2 | . | . | . | . | .
Cc1nn(-c2nc3ccccc3s2)c(N)c1-c1ccccc1 | -1 | 0 | . | 0 | 42 | . | . | . | .
COc1cccc(CN2CCN(Cc3cc4ccccc4[nH]3)CC2CCO)c1 (stereo unspecified) | 2 | 0 | 20 | -4 | 10 | . | . | . | .
CC(=O)N1CCCN(C(=O)C2CCN(c3ncnc4c3sc3cccc(F)c34)CC2)CC1 | . | . | . | -2 | . | . | . | . | .
CC(C)CCOc1ccc(C(=O)N2CCN(c3ncccn3)CC2)cc1 | -1 | 3.5* | . | 0 | 3 | 106 | 0 | 102 | 0
COc1cccc(NC(=S)N2CCc3cc(OC)c(OC)cc3C2)c1 | 0 | 0 | 3 | -3 | 2 | 84 | 0 | 100 | 0
Cc1cc(S(=O)(=O)NC(=O)[C@H]2O[C@@H](n3ccc(=O)[nH]c3=O)[C@H](O)[C@@H]2O)ccc1Br | . | . | . | -3 | . | . | . | . | .
Cn1c(=Nc2ccc(N3CCOCC3)cc2)ccc2ccccc21 | 0 | 0 | -6 | -1 | 4 | . | . | . | .
Oc1ccc(-c2csc(-c3cccnc3)n2)cc1O | 0 | 0 | 26 | 0 | 5 | . | . | . | .
Cc1ccc(C(C(=O)NC2CCCC2)N(Cc2ccco2)C(=O)CCC(=O)Nc2cc(C)on2)cc1 (stereo unspecified) | 0 | 0 | 35 | -4 | 3 | 87 | 0 | 95 | 0
C[C@@H]1CNC(=O)c2c(C(=O)N(C)Cc3ccccc3)ncn21 | . | . | . | -5 | . | . | . | . | .
CCN(CC)c1nc(C)nc2c1nnn2Cc1ccccc1 | . | . | . | -3 | . | . | . | . | .
Cc1cc(C)c(S(=O)(=O)Nc2ccc(O)c(Sc3ncn[nH]3)c2)c(C)c1 | 0 | 11* | . | -3 | 4 | 103 | 0 | 91 | 0

Assay outcomes deposited in PubChem by several laboratories.
